Results as given in ChEMBL document CHEMBL1135971, “(2S,1'S,2'S,3'R)-2-(2'-carboxy-3'-methylcyclopropyl) glycine is a potent and selective metabotropic group 2 receptor agonist with anxiolytic properties” (2002).

Assays:
[1] = molecular target: Metabotropic glutamate receptor 5 (Homo sapiens) (UniProt P41594); assay: Phosphoinositide hydrolysis by human Metabotropic glutamate receptor 5 (mGluR5) expressed in non neuronal cells; type: cell-based
In short: (§1)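 Transfected nonneuronal cells seeded at 2.5 × 10^5 per well in glutamine-free medium for 24 h, then labeled with [3H]myo-inositol (4 µCi/mL) for 20 h. Washed in buffer with 10 mM HEPES, inositol and LiCl. Compound added and incubated 60 min at 37 °C. [3H]inositol monophosphate separated by anion exchange and counted by scintillation. Read-out: EC50 for PI hydrolysis.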

[2] = molecular target: Metabotropic glutamate receptor 6 (Homo sapiens) (UniProt O15303); assay: (§2) Inhibition of c-AMP by human Metabotropic glutamate receptor 6 (mGluR6) expressed in non-neuronal cells; type: cell-based
Sequence of Metabotropic glutamate receptor 6 (Homo sapiens) (O15303 whole entry): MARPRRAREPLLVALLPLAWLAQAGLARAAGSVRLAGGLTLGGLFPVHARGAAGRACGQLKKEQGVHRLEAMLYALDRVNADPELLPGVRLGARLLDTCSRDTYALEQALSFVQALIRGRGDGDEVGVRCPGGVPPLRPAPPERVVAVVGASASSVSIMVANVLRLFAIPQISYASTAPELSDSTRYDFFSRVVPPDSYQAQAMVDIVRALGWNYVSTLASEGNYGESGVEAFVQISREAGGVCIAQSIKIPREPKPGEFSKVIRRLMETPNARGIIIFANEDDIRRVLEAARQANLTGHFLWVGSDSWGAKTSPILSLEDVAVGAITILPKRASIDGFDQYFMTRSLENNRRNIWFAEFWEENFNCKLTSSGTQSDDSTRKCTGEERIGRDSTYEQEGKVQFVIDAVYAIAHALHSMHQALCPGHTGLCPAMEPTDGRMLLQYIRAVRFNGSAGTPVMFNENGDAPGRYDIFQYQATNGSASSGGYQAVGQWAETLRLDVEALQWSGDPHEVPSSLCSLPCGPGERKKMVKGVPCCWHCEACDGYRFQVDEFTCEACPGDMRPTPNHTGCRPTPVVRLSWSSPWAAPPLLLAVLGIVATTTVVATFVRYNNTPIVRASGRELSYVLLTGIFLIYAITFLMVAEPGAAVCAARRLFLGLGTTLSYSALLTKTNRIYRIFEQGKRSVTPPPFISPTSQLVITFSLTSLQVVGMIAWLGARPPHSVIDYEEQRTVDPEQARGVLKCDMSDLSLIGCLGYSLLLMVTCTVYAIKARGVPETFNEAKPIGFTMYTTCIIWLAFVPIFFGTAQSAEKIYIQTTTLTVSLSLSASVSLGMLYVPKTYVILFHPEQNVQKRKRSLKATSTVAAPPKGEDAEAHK
In short: (§3)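 Clonal nonneuronal cell lines expressing each mGlu subtype, washed in PBS with 3 mM glucose and 500 μM IBMX, preincubated 30 min at 37 °C. Compound added with forskolin (15 μM final), 20 min at 37 °C. Stopped with 6 mM EDTA and boiling. cAMP measured by [3H]cAMP SPA, with protein per well by Bradford assay. Read-out: EC50 for inhibition of forskolin-stimulated cAMP.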

[3] = molecular target: Metabotropic glutamate receptor 7 (Homo sapiens) (UniProt Q14831); assay: (§4) Inhibition of c-AMP by human Metabotropic glutamate receptor 7 (mGluR7) expressed in non-neuronal cells; type: cell-based; in short: as §3
[4] = molecular target: Metabotropic glutamate receptor 3 (Homo sapiens) (UniProt Q14832); assay: (§5) Inhibition of c-AMP by human Metabotropic glutamate receptor 3 (mGluR3) expressed in non-neuronal cells; type: cell-based; in short: as §3
Sequence of Metabotropic glutamate receptor 3 (Homo sapiens) (Q14832 23-879 limits assumed): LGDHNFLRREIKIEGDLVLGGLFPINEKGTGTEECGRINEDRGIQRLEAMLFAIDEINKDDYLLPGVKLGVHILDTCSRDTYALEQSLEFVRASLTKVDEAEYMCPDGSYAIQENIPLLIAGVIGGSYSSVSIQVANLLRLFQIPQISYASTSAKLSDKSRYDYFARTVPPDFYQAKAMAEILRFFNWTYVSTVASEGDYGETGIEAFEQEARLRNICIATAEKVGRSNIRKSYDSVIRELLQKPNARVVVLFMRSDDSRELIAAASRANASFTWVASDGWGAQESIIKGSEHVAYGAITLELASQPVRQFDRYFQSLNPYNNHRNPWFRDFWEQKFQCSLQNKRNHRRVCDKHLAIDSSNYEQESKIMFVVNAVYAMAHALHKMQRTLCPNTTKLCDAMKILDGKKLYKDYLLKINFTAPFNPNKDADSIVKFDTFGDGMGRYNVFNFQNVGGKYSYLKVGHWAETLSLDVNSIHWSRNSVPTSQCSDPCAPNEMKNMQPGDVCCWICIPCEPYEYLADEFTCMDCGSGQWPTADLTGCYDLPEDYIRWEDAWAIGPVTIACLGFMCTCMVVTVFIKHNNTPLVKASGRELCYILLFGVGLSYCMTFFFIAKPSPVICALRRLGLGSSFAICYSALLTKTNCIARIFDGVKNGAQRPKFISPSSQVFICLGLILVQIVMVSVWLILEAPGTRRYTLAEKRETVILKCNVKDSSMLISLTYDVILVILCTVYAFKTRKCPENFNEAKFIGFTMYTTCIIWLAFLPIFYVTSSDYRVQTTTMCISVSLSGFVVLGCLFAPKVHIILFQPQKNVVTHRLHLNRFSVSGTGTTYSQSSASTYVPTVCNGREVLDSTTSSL

[5] = molecular target: Metabotropic glutamate receptor 2 (Homo sapiens) (UniProt Q14416); assay: Inhibition of c-AMP by human Metabotropic glutamate receptor 2 (mGluR2) expressed in non-neuronal cells; type: cell-based; in short: as §3
Sequence of Metabotropic glutamate receptor 2 (Homo sapiens) (Q14416 19-872 limits assumed): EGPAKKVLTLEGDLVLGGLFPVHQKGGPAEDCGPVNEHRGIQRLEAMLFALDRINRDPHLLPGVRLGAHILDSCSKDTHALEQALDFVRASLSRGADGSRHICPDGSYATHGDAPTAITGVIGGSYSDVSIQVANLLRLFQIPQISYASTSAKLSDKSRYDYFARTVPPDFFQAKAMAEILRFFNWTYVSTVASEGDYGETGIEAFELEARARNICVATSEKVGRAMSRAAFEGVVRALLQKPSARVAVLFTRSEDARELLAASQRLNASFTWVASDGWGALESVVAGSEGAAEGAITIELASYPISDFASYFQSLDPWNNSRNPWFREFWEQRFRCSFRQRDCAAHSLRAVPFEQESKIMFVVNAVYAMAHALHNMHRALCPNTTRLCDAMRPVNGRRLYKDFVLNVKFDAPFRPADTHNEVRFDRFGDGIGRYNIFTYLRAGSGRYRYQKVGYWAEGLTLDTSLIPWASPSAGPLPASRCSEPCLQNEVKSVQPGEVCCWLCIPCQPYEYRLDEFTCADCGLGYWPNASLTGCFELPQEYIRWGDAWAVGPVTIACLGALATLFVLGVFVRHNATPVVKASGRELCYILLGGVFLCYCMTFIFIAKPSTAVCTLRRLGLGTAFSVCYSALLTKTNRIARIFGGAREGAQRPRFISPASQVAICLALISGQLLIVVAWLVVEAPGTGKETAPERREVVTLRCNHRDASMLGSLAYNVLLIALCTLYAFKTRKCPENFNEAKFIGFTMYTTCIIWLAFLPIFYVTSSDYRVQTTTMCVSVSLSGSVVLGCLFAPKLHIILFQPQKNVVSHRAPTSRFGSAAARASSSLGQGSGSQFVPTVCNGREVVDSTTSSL

[6] = molecular target: Metabotropic glutamate receptor 4 (Homo sapiens) (UniProt Q14833); assay: (§6) Inhibition of c-AMP by human Metabotropic glutamate receptor 4 (mGluR4) expressed in non-neuronal cells; type: cell-based; in short: as §3
[7] = molecular target: Metabotropic glutamate receptor 8 (Homo sapiens) (UniProt O00222); assay: Inhibition of c-AMP by human Metabotropic glutamate receptor 8 (mGluR8) expressed in non-neuronal cells; type: cell-based; in short: as §3
Sequence of Metabotropic glutamate receptor 8 (Homo sapiens) (O00222 whole entry): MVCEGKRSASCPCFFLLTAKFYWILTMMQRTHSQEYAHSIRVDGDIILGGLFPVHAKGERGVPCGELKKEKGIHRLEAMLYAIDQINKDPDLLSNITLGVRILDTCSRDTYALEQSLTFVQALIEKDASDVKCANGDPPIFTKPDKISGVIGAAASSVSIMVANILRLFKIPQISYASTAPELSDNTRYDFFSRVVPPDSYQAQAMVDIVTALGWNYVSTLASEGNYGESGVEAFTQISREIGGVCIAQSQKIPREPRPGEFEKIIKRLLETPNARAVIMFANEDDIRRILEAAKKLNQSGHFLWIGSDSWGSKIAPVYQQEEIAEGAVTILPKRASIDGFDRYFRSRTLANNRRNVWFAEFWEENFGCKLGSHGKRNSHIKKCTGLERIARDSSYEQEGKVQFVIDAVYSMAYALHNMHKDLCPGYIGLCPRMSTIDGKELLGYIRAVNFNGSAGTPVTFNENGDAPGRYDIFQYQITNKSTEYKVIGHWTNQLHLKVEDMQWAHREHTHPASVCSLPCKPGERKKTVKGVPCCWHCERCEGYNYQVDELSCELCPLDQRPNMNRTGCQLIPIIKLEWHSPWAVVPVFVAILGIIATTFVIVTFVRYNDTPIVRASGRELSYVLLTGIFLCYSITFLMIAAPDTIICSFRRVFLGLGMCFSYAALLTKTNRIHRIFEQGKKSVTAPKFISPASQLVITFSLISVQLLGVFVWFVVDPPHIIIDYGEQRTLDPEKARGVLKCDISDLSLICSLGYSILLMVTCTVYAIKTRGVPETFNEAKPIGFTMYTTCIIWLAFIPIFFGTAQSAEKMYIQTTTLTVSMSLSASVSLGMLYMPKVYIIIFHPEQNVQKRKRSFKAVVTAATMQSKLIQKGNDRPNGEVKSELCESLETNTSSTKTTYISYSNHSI

[8] = molecular target: Metabotropic glutamate receptor 3 (Homo sapiens) (UniProt Q14832); assay: as §5; type: cell-based; remark: listed apart in the source
In short: (§7)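 Clonal nonneuronal cell lines transfected with each mGlu receptor. Cells washed in Dulbecco's PBS with 3 mM glucose and 500 μM IBMX, preincubated 30 min at 37 °C, then washed. Compound added with forskolin (15 μM final) and incubated 20 min at 37 °C. Stopped with 6 mM EDTA plus boiling, cAMP measured by [3H]cAMP SPA and normalised to Bradford protein. EC50 for inhibition of forskolin-stimulated cAMP.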

[9] = molecular target: Metabotropic glutamate receptor 7 (Homo sapiens) (UniProt Q14831); assay: as §4; type: cell-based; in short: as §7; remark: listed apart in the source
[10] = molecular target: Metabotropic glutamate receptor 6 (Homo sapiens) (UniProt O15303); assay: as §2; type: cell-based; in short: as §7; remark: listed apart in the source
[11] = molecular target: Metabotropic glutamate receptor 4 (Homo sapiens) (UniProt Q14833); assay: as §6; type: cell-based; in short: as §7; remark: listed apart in the source
[12] = system: Rattus norvegicus; assay: Mean effective dose that significantly blocked fear-potentiated startle(oral administration); details: read-out: MED
[13] = molecular target: Metabotropic glutamate receptor 7 (Rattus norvegicus) (UniProt P35400); assay: Inhibition of c-AMP by rat Metabotropic glutamate receptor 7 mGluR7) expressed in non-neuronal cells
[14] = molecular target: Metabotropic glutamate receptor 5 (Homo sapiens) (UniProt P41594); assay: Phosphoinositide hydrolysis by Metabotropic glutamate receptor 5 (mGluR5) expressed in non neuronal cells; type: cell-based; in short: as §1

Sequence of Metabotropic glutamate receptor 5 (Homo sapiens) (P41594 21-1212 limits assumed): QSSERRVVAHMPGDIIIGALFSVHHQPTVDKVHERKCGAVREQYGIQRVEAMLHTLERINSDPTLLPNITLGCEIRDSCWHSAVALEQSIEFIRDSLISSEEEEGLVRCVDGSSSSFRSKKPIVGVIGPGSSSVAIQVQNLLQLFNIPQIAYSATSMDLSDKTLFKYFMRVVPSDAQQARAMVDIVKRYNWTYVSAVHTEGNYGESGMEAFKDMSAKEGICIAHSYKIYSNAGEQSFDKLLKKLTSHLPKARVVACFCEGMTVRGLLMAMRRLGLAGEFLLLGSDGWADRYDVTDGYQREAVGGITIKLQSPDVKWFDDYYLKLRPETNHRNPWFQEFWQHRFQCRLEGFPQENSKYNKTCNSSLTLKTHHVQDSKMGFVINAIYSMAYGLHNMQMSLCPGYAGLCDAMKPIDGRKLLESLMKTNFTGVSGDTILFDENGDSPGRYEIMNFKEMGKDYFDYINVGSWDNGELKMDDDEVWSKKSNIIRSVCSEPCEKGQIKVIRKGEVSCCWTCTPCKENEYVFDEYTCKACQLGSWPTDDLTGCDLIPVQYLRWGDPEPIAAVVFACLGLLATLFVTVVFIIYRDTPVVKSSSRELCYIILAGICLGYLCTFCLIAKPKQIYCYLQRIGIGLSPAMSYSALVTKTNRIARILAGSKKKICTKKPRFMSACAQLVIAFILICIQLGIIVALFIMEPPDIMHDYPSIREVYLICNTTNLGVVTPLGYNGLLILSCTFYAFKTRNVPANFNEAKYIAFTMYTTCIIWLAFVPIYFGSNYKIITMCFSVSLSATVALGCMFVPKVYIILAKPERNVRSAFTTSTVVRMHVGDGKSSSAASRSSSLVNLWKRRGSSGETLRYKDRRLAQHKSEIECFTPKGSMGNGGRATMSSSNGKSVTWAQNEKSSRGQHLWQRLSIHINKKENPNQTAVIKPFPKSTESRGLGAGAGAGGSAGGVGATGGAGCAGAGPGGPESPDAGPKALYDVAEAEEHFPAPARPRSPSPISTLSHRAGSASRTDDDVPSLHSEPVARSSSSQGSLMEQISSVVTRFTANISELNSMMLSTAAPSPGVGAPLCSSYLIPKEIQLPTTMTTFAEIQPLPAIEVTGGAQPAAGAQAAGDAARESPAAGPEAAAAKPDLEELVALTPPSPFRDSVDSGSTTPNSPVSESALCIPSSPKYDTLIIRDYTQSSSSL

| SMILES | Activity [1] [µM] | Activity [2] [nM] | Activity [3] [µM] | Activity [4] [nM] | Activity [5] [nM] | Activity [6] [µM] | Activity [7] [µM] | Activity [13] [µM] | Activity [14] [µM] | Activity [8] [nM] | Activity [9] [µM] | Activity [10] [nM] | Activity [11] [µM] | minimal effective dose [12] [mg/kg] |
| --- | --- | --- | --- | --- | --- | --- | --- | --- | --- | --- | --- | --- | --- | --- |
| N[C@@]1(C(=O)O)CC[C@@H](C(=O)O)C1 | 15 | 18000 | 1000 | 860000 | 12000 | 90 | 45 | – | – | – | – | – | – | – |
| N[C@]1(C(=O)O)[C@H]2[C@@H](C[C@@H]1F)[C@@H]2C(=O)O | > 100 | – | – | – | – | – | > 100 | – | – | 45.4 | > 100 | > 100 | > 100 | – |
| N[C@@]1(C(=O)O)CC(=O)[C@@H]2[C@H]1[C@@]2(F)C(=O)O | > 100 | – | – | – | – | – | – | – | – | 2.7 | > 100 | > 100 | > 100 | – |
| N[C@@]1(C(=O)O)CC[C@H]2[C@H](C(=O)O)[C@H]21 [EGLUMETAD] | > 100 | 3000 | > 100 | 21 | 7.9 | > 100 | 11.5 | – | – | – | – | – | – | 3 |
| N[C@H](C(=O)O)[C@H]1C[C@@H]1C(=O)O | 17 | 600 | 47 | 600 | 300 | – | 0.4 | – | – | – | – | – | – | – |
| N[C@@]1(C(=O)O)CO[C@H]2[C@H](C(=O)O)[C@H]21 | > 100 | 400 | > 100 | 5 | 3 | 21 | 2 | – | – | – | – | – | – | – |
| N[C@@]1(C(=O)O)CS[C@H]2[C@H](C(=O)O)[C@H]21 | > 100 | 2000 | > 100 | 8 | 4 | > 100 | 7 | – | – | – | – | – | – | – |
| N[C@@H](CCC(=O)O)C(=O)O | 4 | 20000 | 5400 | 9000 | – | 12 | – | – | – | – | – | – | – | – |
| N[C@@]1(C(=O)O)CC[C@@H]2[C@H]1[C@@]2(F)C(=O)O | > 100 | > 100 | > 100 | 89 | 16.6 | > 100 | – | – | – | – | – | – | – | – |

The next lines start with results.

| Activity [1] [µM] | Activity [2] [nM] | Activity [3] [µM] | Activity [4] [nM] | Activity [5] [nM] | Activity [6] [µM] | Activity [7] [µM] | Activity [13] [µM] | Activity [14] [µM] | SMILES | Activity [8] [nM] | Activity [9] [µM] | Activity [10] [nM] | Activity [11] [µM] | minimal effective dose [12] [mg/kg] |
| --- | --- | --- | --- | --- | --- | --- | --- | --- | --- | --- | --- | --- | --- | --- |
| > 100 | 1200 | > 100 | 38 | 8 | > 100 | 1.32 | – | – | C[C@H]1[C@H](C(=O)O)[C@H]1[C@H](N)C(=O)O | – | – | – | – | 0.0003 |
| 389 | 40000 | – | 200 | 300 | 23 | 32 | 40 | – | N[C@H](C(=O)O)C1[C@@H](C(=O)O)[C@@H]1C(=O)O (stereo not given in full) | – | – | – | – | – |
| – | – | – | – | 100 | – | – | – | > 100 | COC[C@H]1[C@H](C(=O)O)[C@H]1[C@H](N)C(=O)O | – | – | – | – | – |
| > 100 | – | – | 2000 | 188 | – | 2.8 | – | – | C[C@@H]1[C@H](C(=O)O)[C@H]1[C@H](N)C(=O)O | – | – | – | – | – |
| > 100 | – | – | – | 300 | – | – | – | – | COC[C@@H]1[C@H](C(=O)O)[C@H]1[C@H](N)C(=O)O | – | – | – | – | – |
